Here are results for 38 variants from the RNAGym collection of RNA variant scans (doi:10.1126/science.aae0568).

B1: tRNA (parent)
chain: GUUCCGUUGGCGUAAUGGUAACGCGUCUCCCUCCUAAGGAGAAGACUGCGGGUUCGAGUCCCGUACGGAACG

Fewer inactive variants are shown than the library holds.

In this series the parent is B1. As to the kind of experiment: yeast fitness relative to wild type (ratio to wild type); higher = fitter; tRNA-Arg(CCU), competitive growth, 37 C, YPD. The method in brief: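 Start and end populations of a pooled competition were compared by 100-nucleotide paired-end sequencing of gene amplicons. The Saccharomyces cerevisiae strains carried tRNA-Arg(CCU) gene variants at the native genomic locus, synthesised with a 3% per-site mutation rate at 69 sites, and competed in YPD at 37°C for 24 hours in six parallel replicates. Darwinian fitness relative to wild type was based on the change in genotype frequencies. Genotypes required ≥ 100 starting reads, and estimates < 0.5 were set to 0.5.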
For GUUCCGUUGGCGUAAUGGUAGCGCGUCUCCCUCCUAAGGCGAAGACUGCGGGUUCGAGUCCCGUACGGAACG, the yeast fitness was 0.88.

With GUUCCGUUGGCGUAAUGGUAGCGCGUCUCCCUCCUAAGGUGAAGACUGCGGGUUCGAGUCCCGUACGGAACG, the yeast fitness was found to be 0.914.

Regarding GUUCCGUUGGCGUAAUGGUAGCGCGUCUCCCUCCUAAGGGGAAGACUGCGGGUUCGAGUCCCGUACGGAACG, the yeast fitness came out at 0.986.

As for GUUCCGUUGGCGUAAUGGUACCGCGUCGCCCUCCUAAGGAGAAGACUGCGGGUUCGAGUCCCGUAUGGAACG, the yeast fitness is at most 0.5.

For the variant GUUCCGUUGGCGUAAUGGUAGCGCGUCUCCCUCCUAAGGAGUAGACUGCGGGUUCGAGUCCCGUAUGGAACG, the yeast fitness is 0.56.

Consider GUUCCGUUGGCGUAAUGGUACCGCGUCUCCCCCCUAAGGGGAAGACUGCGGGUUCGAGUCCCGUACGGAACG, for which the yeast fitness is 0.557.

On to GUUCCGUUGGCGUAAUGGUAGCGCGUCUCCCUCCUAAGGAGAAGGGUGCGGGUUCGAGUCCCGUACGGAACG, for which the yeast fitness is 0.802.

With GUUCCGUUGGCGUAAUGGUAGCGCGUCUCCCUCCUAAGGAGAAGCCUGCGGGUUCGAGCCCCGUACGGAACG, the yeast fitness stood at 0.732.

Turning to GUUCCGUUGGCGUAAUGGUAGCGCGUCUCCCUCCUGAGGAGAAGACUGCGGGUUCGAGUCCCGUACGGAACG, the yeast fitness was found to be 0.954.

With GUUCCGUUGGCGUAAUGGUAGCGCGUCUCCCUCCUAAGGCGCAGACUGCGGGUUCGAGUCCCGUAAGGAACG, the yeast fitness was at most 0.5.

Consider GUUCCGUUGGCGUAAUGGUAGCGCGUCUCCCUCCUAAGGAGAAGGCUGCGGGUUCGAGUCCCGUACAGAACG, for which the yeast fitness is 1.

For GUUCCGUUGGCGUAAUGGUAGCGCGUCUCCCUCCUGAGGAGAAGACUGCGGGAUCGUGUCCCGUUCGGAACG, the yeast fitness was at most 0.5.

For the variant GUUCCGUUGGCGUAAUGGUAGCGCGUCUCCCUCCUAAGGAGUAGACUGCGGGUUCGAGUCCCGUACGCAACG, the yeast fitness worked out at 0.539.

Consider GUUCCGUUGGCGUAAUGGUAGCGCGUCUCCCUCCUAAGGAGGAGACUGCGGGUUCGAGUCCCGUAGGGAACG, for which the yeast fitness was at most 0.5.

As to GUUCCGUUGGCGUAAUGGUAGCGCGUCUCCCUCCUAAGGAGAUGACUGCGGGUUCGAGUCACGUACGGAACG, the yeast fitness is at most 0.5.

In the case of GUUCCGUUGGCGUAAUGGUAGCGCGUCUCCCUCCUACAGAGAAGACUGCGGGUUCGAGUCCCGUUCGCAACG, the yeast fitness is at most 0.5.

Regarding GUUCCGUUGGCGUAAUGGUACCGCGUCUCCCUCCUAAGGAGAAGACUGCGGGUUCGAGUCCCGCACGGAACG, the yeast fitness was determined as 0.835.

GUUCCGUUGGCGUAAUGGUAGCGCGUCUCCCUCCUAAGGAGACGACUGCGGGUUCGAGUCCCGUACGGUCCG: the yeast fitness was 0.762.

In the case of GUUCCGUUGGCGUAAUGGUAGCGCGUCUCCCUCCUAAGGCGUAGAUUGUGAGUUCGAGUCCCGUCCGGAACG, the yeast fitness amounted to 0.732.

For the variant GUUCCGUUGGCGUAAUGGUACCGCGUCUCCCGCCUAAGGAGAAGACUGCGGGUUCGAGUCCCGUACGGAACG, the yeast fitness came out at 0.617.

Turning to GUUCCGUUGGCGUAAUGGUACCGCGUCACCCUCCUAAAGAGAAGACUGCGGGUUCGAGCCCCGUACAGAACG, the yeast fitness was at most 0.5.

Consider GUUCCGUUGGCGUAAUGGUACCGCGUCUCCCUCCUAAGGAGAAGACUGCGGGUUCGAGACCCGUACGGAACG, for which the yeast fitness was found to be 0.791.

Take GUUCCGUUGGCGUAAUGGUAGCGCGUCUCCCUCCUAAGGAGCAGACUGCGGGUUCGAGUCUCGUACGGAACG: the yeast fitness worked out at 0.659.

With GUUCCGUUGGCGUAAUGGUAGCGCGUCUCCCUCCUGAGGAGUAGACUGCGGGUUCGGGUCCCGUACGGAACG, the yeast fitness is at most 0.5.

Take GUUCCGUUGGCGUAAUGGUACCGCGUCUCCCCCCUAAGGAGAAGAUUGCGGGUUCGAGUCCCGUAUGGAACG: the yeast fitness was found to be 0.585.

For the variant GUUCCGUUGGCGUAAUGGUACCGCGUCUCCCUCCUAAGGAGAAGACUGCGGGUGGGAGUCCCGUACGGAACG, the yeast fitness turned out to be 0.585.

On to GUUCCGUUGGCGUAAUGGUAGCGCGUCUCCCUCCUAAGGCGUAGAUUGUGAGUUCGAGUCCCGUACGGCACG, for which the yeast fitness amounted to 0.596.

For GUUCCGUUGGCGUAAUGGUAGCGCGUCUCCCUCCUUAGGAGAAGUCUGUGGGUUCGAGUCCCGAACGGAUCG, the yeast fitness is at most 0.5.

As for GUUCCGUUGGCGUAAUGGUACCGCGUCUCCCUCCAAAGGAGAAGACUGCCGGUUCGAGUCCCGUACGGCACG, the yeast fitness is at most 0.5.

For the variant GUUCCGUUGGCGUAAUGGUACCGCGUCUCCCACAUAAAGAGAAGUCUGCGGGUUCGAGUCCCGUACGGAACG, the yeast fitness was at most 0.5.

With GUUCCGUUGGCGUAAUGGUAGCGCGUCUCCCUCCUAAGGAGUAGACUGUGGGUUCGAGUCCCGUACAGAACG, the yeast fitness was at most 0.5.

For the variant GUUCCGUUGGCGUAAUGGUAGCGCGUCUCCCUCCUAAGGUGAAGACUGCGGCUUAGAGUCCCGUAGGGAACG, the yeast fitness turned out to be 0.539.

Regarding GUUCCGUUGGCGUAAUGGUAGCGCGUCUCCCUCCUAAGGAGAAGCCUGCGGGUUCGAGUCCCGUAUGGAACG, the yeast fitness was 0.555.

With GUUCCGUUGGCGUAAUGGUACCGCGUCUCCCACUUAAGGAGAAGACUGCGGGUUCGAGUCCCGUACGGAACG, the yeast fitness was at most 0.5.

GUUCCGUUGGCGUAAUGGUACCGCGUCUCCCUCCAAAGGAGAAGACUGCGGGUUCGAGUCCCGUACGGAACG: the yeast fitness is 0.601.

GUUCCGUUGGCGUAAUGGUACCGCGUCACCGUCCUAAGGAGAAGACUGCGGGUUCGAGUCCCGUACGGAACG: the yeast fitness was at most 0.5.

On to GUUCCGUUGGCGUAAUGGUACCGCGUCUCCCCCCUAAGGAGAAGAUUGCGGGUUCGAGUCCCGUACGGAACG, for which the yeast fitness came to 0.849.

As for GUUCCGUUGGCGUAAUGGUAGCGCGUCUCCCUCCUUAGGAGAAGACUGCGGGUUCGAGUCUCGUACGGAACG, the yeast fitness is at most 0.5.
